Source: ChEMBL document CHEMBL1148836, “3-Substituted-(5-arylfuran-2-ylcarbonyl)guanidines as NHE-1 inhibitors” (Bioorg Med Chem Lett, 2007)
pIC50: −log10 of the molar value.

Assays:
[1] = target: Sodium/hydrogen exchanger 1 (Homo sapiens, UniProt P19634); experiment: Inhibition of human NHE1 expressed in PS120 cells; type: cell-based
Procedure, shortened: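 PS120 variant cells selectively expressing human NHE-1. Inhibition measured as the effect on sodium-dependent pH recovery after imposed intracellular acidosis. IC50 values are means of three experiments.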

Heart [2] = experiment: Cardioprotective effect against ischemia reperfusion injury in rat heart assessed as recovery of rate pressure product at 10 uM; type: functional
Procedure, shortened: (§1)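 Isolated rat heart ischemia/reperfusion model. Hearts exposed to 10 µM compound for 10 min before ischemia. Read-outs are recovery of contractile function as rate-pressure product (% RPP) and left ventricular end-diastolic pressure (mmHg), each compared with a vehicle group. Values are means, n = 3 or higher.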

Heart [3] = experiment: Cardioprotective effect against ischemia reperfusion injury in rat heart assessed as left ventricular end diastolic pressure at 10 uM; type: functional; procedure, shortened: as §1
Rattus norvegicus = experiment: Cardioprotective effect against ischemia reperfusion injury in rat myocardial infarction model assessed as ratio of infarction size to area at risk at 0.1 mg/kg, iv; type: functional, Myocardium
Procedure, shortened: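 Rat myocardial infarction model. Animals stabilized 20 min after left thoracotomy, then 45 min coronary artery occlusion and 90 min reperfusion. Compound given at 0.1 mg/kg as bolus intravenous injection 5 min before ischemia onset. Infarct size measured as a ratio to area at risk (IS/AAR, %), compared with vehicle. Means, n = 3 or higher.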

Chain of Sodium/hydrogen exchanger 1 (P19634 whole entry): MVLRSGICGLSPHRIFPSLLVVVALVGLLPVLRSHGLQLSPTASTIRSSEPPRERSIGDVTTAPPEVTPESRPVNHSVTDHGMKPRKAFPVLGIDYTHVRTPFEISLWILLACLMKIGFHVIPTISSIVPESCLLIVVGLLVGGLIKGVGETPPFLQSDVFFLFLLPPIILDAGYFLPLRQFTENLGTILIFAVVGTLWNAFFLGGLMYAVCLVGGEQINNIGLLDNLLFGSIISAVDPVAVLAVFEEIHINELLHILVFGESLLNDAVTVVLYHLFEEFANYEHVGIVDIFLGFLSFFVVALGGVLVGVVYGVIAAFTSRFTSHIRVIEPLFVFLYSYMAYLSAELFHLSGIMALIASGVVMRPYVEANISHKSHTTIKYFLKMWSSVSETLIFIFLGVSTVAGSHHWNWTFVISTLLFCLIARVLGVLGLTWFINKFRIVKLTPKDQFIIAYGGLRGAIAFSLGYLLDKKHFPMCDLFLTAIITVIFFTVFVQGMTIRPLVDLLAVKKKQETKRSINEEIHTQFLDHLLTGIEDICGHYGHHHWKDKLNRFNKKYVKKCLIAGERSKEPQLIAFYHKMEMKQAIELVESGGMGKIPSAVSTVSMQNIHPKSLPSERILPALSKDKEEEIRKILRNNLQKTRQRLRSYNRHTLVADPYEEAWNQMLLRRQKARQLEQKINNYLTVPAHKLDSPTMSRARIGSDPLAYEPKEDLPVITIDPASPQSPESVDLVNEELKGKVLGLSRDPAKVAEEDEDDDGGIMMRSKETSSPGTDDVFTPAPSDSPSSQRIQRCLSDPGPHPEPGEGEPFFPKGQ

Row | pIC50 [1] | SMILES | Activity (Heart [2]) [%] | Activity (Heart [3]) [mmHg] | Activity (Rattus norvegicus) [%]
1 | 5.52 | N=C(N)NC(=O)c1oc(-c2cccc(Cl)c2)cc1-n1cccc1 | – | – | –
2 | 5.92 | NC(N)=NC(=O)c1oc(-c2ccccc2F)cc1N | 62 | 20 | –
3 | 6.82 | COc1ccccc1-c1cc(N)c(C(=O)N=C(N)N)o1 | 30 | 31 | 55
4 | 6.11 | Cc1cccc(-c2cc(N)c(C(=O)NC(=N)N)o2)c1 | – | – | –
5 | < 4.52 | CC(=O)N(C)c1cc(-c2ccccc2)oc1C(=O)NC(=N)N | – | – | –
6 | 6.82 | NC(N)=NC(=O)c1oc(-c2cccc(Cl)c2)cc1N | 33 | 27 | 53
7 | < 4.52 | CC(=O)N(C)c1cc(-c2cc(Cl)ccc2Cl)oc1C(=O)N=C(N)N | – | – | –
8 | 4.48 | COc1ccc(Cl)cc1-c1cc(N(C)C(C)=O)c(C(=O)NC(=N)N)o1 | – | – | –
9 | 6.92 | COc1ccc(F)cc1-c1cc(N)c(C(=O)NC(=N)N)o1 | – | – | –
10 | 6.89 | Cc1cc(-c2cc(F)ccc2F)oc1C(=O)N=C(N)N | – | – | –
11 | 7.14 | Cc1ccc(C)c(-c2cc(N)c(C(=O)NC(=N)N)o2)c1 | – | – | –
12 | 8.00 | COc1ccc(Cl)cc1-c1cc(C)c(C(=O)N=C(N)N)o1 | 0.3 | 34 | –
13 | 7.82 | COc1ccc(Cl)cc1-c1cc(N)c(C(=O)N=C(N)N)o1 | 27 | 29 | –
14 | 6.64 | CCc1cc(-c2cccc(Cl)c2)oc1C(=O)NC(=N)N | – | – | –
15 | 5.25 | COc1ccc(Cl)cc1-c1cc(-c2ccccc2)c(C(=O)NC(=N)N)o1 | – | – | –
16 | 6.92 | CN(C)c1cc(-c2cccc(Cl)c2)oc1C(=O)N=C(N)N | – | – | –
17 | 4.85 | CC(=O)Nc1cc(-c2ccccc2)oc1C(=O)N=C(N)N | – | – | –
18 | 5.21 | CC(=O)Nc1cc(-c2cc(Cl)ccc2Cl)oc1C(=O)N=C(N)N | – | – | –
19 | 5.35 | COc1ccc(Cl)cc1-c1cc(NC(C)=O)c(C(=O)N=C(N)N)o1 | – | – | –
20 | 7.02 | CNc1cc(-c2cc(Cl)ccc2Cl)oc1C(=O)N=C(N)N | – | – | –

Row | pIC50 [1] | SMILES | Activity (Heart [2]) [%] | Activity (Heart [3]) [mmHg] | Activity (Rattus norvegicus) [%]
21 | 5.29 | N=C(N)NC(=O)c1oc(-c2cccc(Cl)c2)cc1N1CCCC1 | – | – | –
22 | 4.80 | NC(N)=NC(=O)c1oc(-c2cccc(Cl)c2)cc1N1CCCCC1 | – | – | –
23 | 6.39 | N=C(N)NC(=O)c1oc(-c2cc(F)ccc2F)cc1N | – | – | –
24 | 6.32 | NC(N)=NC(=O)c1oc(-c2cc(Cl)ccc2Cl)cc1N1CCCC1 | – | – | –
25 | 6.32 | NC(N)=NC(=O)c1oc(-c2cc(Cl)ccc2Cl)cc1N1CCCCC1 | – | – | –
26 | 8.10 | N=C(N)NC(=O)c1oc(-c2cc(Cl)ccc2Cl)cc1N | – | – | –
27 | < 4.52 | CC(=O)N(C)c1cc(-c2cccc(Cl)c2)oc1C(=O)NC(=N)N | – | – | –
28 | 6.92 | CN(C)c1cc(-c2ccccc2)oc1C(=O)N=C(N)N | – | – | –
29 | 8.05 | CN(C)c1cc(-c2cc(Cl)ccc2Cl)oc1C(=O)NC(=N)N | – | – | –
30 | 7.92 | COc1ccc(Cl)cc1-c1cc(N(C)C)c(C(=O)N=C(N)N)o1 | 6.4 | 40 | –
31 | 6.09 | CNc1cc(-c2cccc(Cl)c2)oc1C(=O)N=C(N)N | – | – | –
32 | 7.62 | Cc1cc(-c2cccc(Cl)c2)oc1C(=O)NC(=N)N | – | – | –
33 | 6.09 | CNc1cc(-c2ccccc2)oc1C(=O)N=C(N)N | – | – | –
34 | 7.80 | Cc1cc(-c2cc(Cl)ccc2Cl)oc1C(=O)NC(=N)N | – | – | –
35 | 5.64 | N=C(N)NC(=O)c1oc(-c2ccccc2)cc1N | – | – | –
36 | 6.62 | Cc1ccccc1-c1cc(N)c(C(=O)N=C(N)N)o1 | 30 | 28 | 47
37 | 6.17 | NC(N)=NC(=O)c1oc(-c2cccc(F)c2)cc1N | 49 | 25 | –
38 | 4.85 | CC(=O)Nc1cc(-c2cccc(Cl)c2)oc1C(=O)NC(=N)N | – | – | –
39 | – | CC(C)c1ccc(C(=O)N=C(N)N)cc1S(C)(=O)=O [CARIPORIDE] | 48 | 24 | 41
